ChEMBL document CHEMBL3751829, “Synthesis and biological evaluation of 3-tetrazolo steroidal analogs: Novel class of 5α-reductase inhibitors” (Bioorg Med Chem, 2016)

Tests used:
Rattus norvegicus [1] = assay: Effect on organ weight in male wistar rat assessed as seminal vesicles tissue weight per 100g at 5ml/kg, po qd measured on 15th day after 24 hrs of last dose (Rvb=175.439+/-12.833 mg/100g); type: ADME, organism-based; conditions: in vivo
Rattus norvegicus [2] = assay: Decrease in ventral prostate organ weight in male wistar rat at 5ml/kg, po qd measured on 15th day after 24 hrs of last dose; type: functional, Prostate gland; parameters: scale not given: the % may be the effect or the level left
Rattus norvegicus [3] = assay: Effect on organ weight in male wistar rat assessed testis tissue weight per 100g at 5ml/kg, po qd measured on 15th day after 24 hrs of last dose (Rvb=1054.099+/- 55.648 mg/100g); type: ADME, organism-based; conditions: in vivo
[4] = molecular target: T1, 3-oxo-5-alpha-steroid 4-dehydrogenase 1 (Homo sapiens) (UniProt P18405); assay: Inhibition of human 5alpha-1 reductase expressed in HEK293 cells assessed as suppression of conversion of [3]androstenedione at 10 uM incubated for 30 mins by radioactivity-based HPLC analysis; type: cell-based
T1 sequence (whole entry): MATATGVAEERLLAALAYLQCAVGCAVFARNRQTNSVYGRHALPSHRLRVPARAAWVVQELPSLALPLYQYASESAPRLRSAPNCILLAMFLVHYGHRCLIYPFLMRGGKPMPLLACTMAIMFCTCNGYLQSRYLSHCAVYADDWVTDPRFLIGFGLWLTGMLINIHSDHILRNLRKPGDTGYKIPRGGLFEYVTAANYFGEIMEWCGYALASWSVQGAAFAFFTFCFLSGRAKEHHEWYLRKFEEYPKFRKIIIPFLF
Procedure, shortened: (§1)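 Stably transfected HEK293 lines expressing 5AR-1 (HEK-I) or 5AR-2 (HEK-II) were sonicated in saccharose/Tris/EDTA buffer. The suspension was incubated at 37 °C for 30 min with 500 nM androstenedione solution plus [3H]androstenedione and an NADP/glucose/G6PDH regenerating system. Test compounds were added in 2% DMSO. The reaction was stopped with ether; steroids were extracted and analysed by radio-HPLC.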

Rattus norvegicus [5] = assay: Increase in body weight gain in male wistar rat at 5ml/kg, po qd measured on 15th day after 24 hrs of last dose (Rvb=9.412+/-1.632g%); type: ADME, organism-based; conditions: in vivo
[6] = molecular target: T2, 3-oxo-5-alpha-steroid 4-dehydrogenase 2 (Homo sapiens) (UniProt P31213); assay: Inhibition of human 5alpha-2 reductase expressed in HEK293 cells assessed as suppression of conversion of [3]androstenedione at 10 uM incubated for 30 mins by radioactivity-based HPLC analysis; type: cell-based; procedure, shortened: as §1
T2 sequence (whole entry): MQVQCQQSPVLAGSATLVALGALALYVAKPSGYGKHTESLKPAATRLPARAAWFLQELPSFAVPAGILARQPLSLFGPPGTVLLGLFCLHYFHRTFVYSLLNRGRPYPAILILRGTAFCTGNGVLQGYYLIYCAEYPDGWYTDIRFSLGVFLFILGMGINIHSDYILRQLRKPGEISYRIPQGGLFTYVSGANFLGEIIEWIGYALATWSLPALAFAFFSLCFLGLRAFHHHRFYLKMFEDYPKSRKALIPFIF

Rattus norvegicus [7] = assay: Decrease in vas deferens organ weight in male wistar rat at 5ml/kg, po qd measured on 15th day after 24 hrs of last dose; type: functional; parameters: scale not given: the % may be the effect or the level left
Rattus norvegicus [8] = assay: Effect on organ weight in male wistar rat assessed as vas deferens tissue weight per 100g at 5ml/kg, po qd measured on 15th day after 24 hrs of last dose (Rvb=67.613+/-3.248 mg/100g); type: functional
Rattus norvegicus [9] = assay: Effect on organ weight in male wistar rat assessed as adrenal tissue weight per 100g at 5ml/kg, po qd measured on 15th day after 24 hrs of last dose (Rvb=14.762 +/-0.600 mg/100g); type: ADME, organism-based; conditions: in vivo
Rattus norvegicus [10] = assay: Effect on organ weight in male wistar rat assessed as epididymis tissue weight per 100g at 5ml/kg, po qd measured on 15th day after 24 hrs of last dose (Rvb=187.356+/- 5.961 mg/100g); type: functional
[11] = Cytotoxicity against human DU145 cells by rapid colorimetric assay; type: functional, cell-based, DU-145
Procedure, shortened: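 Antiproliferative test on DU-145 cells using the Mosmann method. Seven concentrations were tested in culture medium.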

[12] = molecular target: T3, 3-oxo-5-alpha-steroid 4-dehydrogenase 2 (Homo sapiens, UniProt P31213); assay: Inhibition of human 5alpha-2 reductase expressed in HEK293 cells assessed as suppression of conversion of [3]androstenedione incubated for 30 mins by radioactivity-based HPLC analysis; type: cell-based; procedure, shortened: as §1
T3 sequence (P31213 whole entry): T2 sequence (whole entry)

Rattus norvegicus [13] = assay: Effect on organ weight in male wistar rat assessed as ventral prostate tissue weight per 100g at 5ml/kg, po qd measured on 15th day after 24 hrs of last dose (Rvb=59.494+/- 4.733 mg/100g); type: functional, Prostate gland
Rattus norvegicus [14] = assay: Effect on organ weight in male wistar rat assessed as liver tissue weight per 100g at 5ml/kg, po qd measured on 15th day after 24 hrs of last dose (Rvb=2.994+/- 0.254 g/100g); type: ADME, organism-based; conditions: in vivo
Rattus norvegicus [15] = assay: Toxicity in male wistar rat assessed induction of mortality at 5ml/kg, po qd measured on 15th day after 24 hrs of last dose; type: organism-based; conditions: in vivo
Procedure, shortened: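 Mature male Wistar rats, groups of 5, standard diet. Compounds suspended in 0.50% CMC sodium given orally at 5 ml/kg once daily for 14 days; controls received vehicle only. Animals weighed and killed under ether on day 15, 24 h after last dose.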

Rattus norvegicus [16] = assay: Effect on organ weight in male wistar rat assessed as dorsal prostate tissue weight per 100g at 5ml/kg, po qd measured on 15th day after 24 hrs of last dose (Rvb=50.325+/-7.519 mg/100g); type: functional, Prostate gland
[17] = molecular target: T2, 3-oxo-5-alpha-steroid 4-dehydrogenase 2 (Homo sapiens); assay: Inhibition of human 5alpha-2 reductase expressed in HEK293 cells assessed as suppression of conversion of [3]androstenedione at 2 uM incubated for 30 mins by radioactivity-based HPLC analysis; type: cell-based; procedure, shortened: as §1
Rattus norvegicus [18] = assay: Decrease in epididymis organ weight in male wistar rat at 5ml/kg, po qd measured on 15th day after 24 hrs of last dose; type: functional; parameters: scale not given: the % may be the effect or the level left
Rattus norvegicus [19] = assay: Decrease in dorsal prostate organ weight in male wistar rat at 5ml/kg, po qd measured on 15th day after 24 hrs of last dose; type: functional, Prostate gland; parameters: scale not given: the % may be the effect or the level left
[20] = molecular target: T1, 3-oxo-5-alpha-steroid 4-dehydrogenase 1 (Homo sapiens); assay: Inhibition of human 5alpha-1 reductase expressed in HEK293 cells assessed as suppression of conversion of [3]androstenedione at 2 uM incubated for 30 mins by radioactivity-based HPLC analysis; type: cell-based
Procedure, shortened: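 Lysates of stably transfected HEK293 cells (80% confluent cells sonicated in 300 mM saccharose, 5 mM Tris–HCl, 0.1 mM EDTA). Master mix: Tris buffer, androstenedione (500 nM solution) plus tracer [3H]androstenedione, NADP/glucose/glucose-6-P-dehydrogenase regenerating system; compound added in 2% DMSO. Cell suspension mixed 1:1 with master mix, 37 °C for 30 min. Stopped with ether; steroids extracted, dried, taken up in methanol, radio-HPLC.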

[21] = molecular target: T4, 3-oxo-5-alpha-steroid 4-dehydrogenase 1 (Homo sapiens, UniProt P18405); assay: Inhibition of human 5alpha-1 reductase expressed in HEK293 cells assessed as suppression of conversion of [3]androstenedione incubated for 30 mins by radioactivity-based HPLC analysis; type: cell-based; procedure, shortened: as §1
T4 sequence (P18405 whole entry): T1 sequence (whole entry)

[22] = Homo sapiens, DU-145, read-out: IC50

| Structure (SMILES) | Activity (Rattus norvegicus [1]) [mg] | Activity (Rattus norvegicus [2]) [%] | Activity (Rattus norvegicus [3]) [mg] | inhibition [4] [%] | Activity (Rattus norvegicus [5]) [g%] | inhibition [6] [%] | Activity (Rattus norvegicus [7]) [%] | Activity (Rattus norvegicus [8]) [mg] | Activity (Rattus norvegicus [9]) [mg] | Activity (Rattus norvegicus [10]) [mg] | IC50 [11, 22] [nM] | IC50 [12] [nM] | Activity (Rattus norvegicus [13]) [mg] | Activity (Rattus norvegicus [14]) [g] | Activity (Rattus norvegicus [15]) | Activity (Rattus norvegicus [16]) [mg] | inhibition [17] [%] | Activity (Rattus norvegicus [18]) [%] | Activity (Rattus norvegicus [19]) [%] | inhibition [20] [%] | other results |
| --- | --- | --- | --- | --- | --- | --- | --- | --- | --- | --- | --- | --- | --- | --- | --- | --- | --- | --- | --- | --- | --- |
| C=CCN1C(=O)CC[C@H]2[C@@H]3CC=C4C=C(c5nnn[nH]5)CC[C@]4(C)[C@H]3CC[C@@]21C | 141.816 | 33.61 | 1318.403 | 31.7 | 19.229 | 100 | 37.07 | 42.548 | 24.261 | 169.924 | 496000 | 157 | 39.499 | 3.548 | Non-toxic | 41.802 | 94.7 | 9.3 | 16.94 |  |  |
| C[C@]12CC[C@H]3[C@@H](CC=C4C=C(c5nnn[nH]5)CC[C@@H]43)[C@@H]1CCC2=O | 188.757 | 5.66 | 1350.787 | 79.7 | 21.51 | 79.7 | 12.4 | 59.232 | 19.76 | 180.908 | 536000 |  | 56.124 | 3.457 | Non-toxic | 46.695 | 60.6 | 3.44 | 7.21 | 36.2 |  |
| CC(=O)C1CC[C@H]2[C@@H]3CC=C4C=C(c5nnn[nH]5)CC[C@]4(C)[C@H]3CC[C@]12C (some centres undefined) | 78.265 | 35.4 | 844.538 | 95 | 8.328 | 100 | 57.1 | 29.009 | 17.762 | 127.85 |  | 15.6 | 38.433 | 3.649 | Non-toxic | 41.379 | 100 | 31.76 | 17.78 | 82.6 | IC50 [21]: 547 nM; IC50 ([11]; du-145): Not Active |
| C[C@]12CCC(c3nnn[nH]3)=CC1=CC[C@@H]1[C@@H]2CC[C@]2(C)C(=O)CC[C@@H]12 | 95.251 | 35.2 | 1090.046 | 81.1 | 18.382 | 100 | 59.11 | 27.646 | 17.986 | 119.445 |  | 83.8 | 38.551 | 3.257 | Non-toxic | 42.651 | 100 | 36.25 | 15.25 | 38.7 | IC50 ([11]; du-145): Not Active |
